The source of these data is ChEMBL document CHEMBL5260843 (J Med Chem, 2019).

The structures appear in SMILES notation. The source made the active and inactive calls. The calls are words filed in the database; no cut-off is given here.

A short description of data set [1]: Metabolic stability in rat liver microsomes assessed as intrinsic clearance. It counts as ADME, Microsome. The settings on record: read-out: CLH. (Liver microsomes are vesicles of endoplasmic reticulum, rich in cytochrome P450 enzymes.)
Data set [2] can be described thus: Metabolic stability in human liver microsomes assessed as intrinsic clearance. It counts as ADME, Microsome. As to conditions: read-out: CLH.
Data set [3] relates to MGC-803. Nature of the data set: Induction of ROS generation in human MGC-803 cells at 3 uM incubated for 24 hrs by DCFH-DA staining based flow cytometry analysis (reference value: 2.2%). It counts as functional. (In general: Flow cytometry measures light scatter and fluorescence of single cells or particles in a stream.)
In data set [4] the test system is MGC-803. Put plainly: Induction of ROS generation in human MGC-803 cells at 0.3 uM incubated for 24 hrs by DCFH-DA staining based flow cytometry analysis (reference value: 2.2%). It counts as functional.
The target of a further data set is T1, Cullin-5 (Homo sapiens) (UniProt Q93034).
T1 sequence (whole entry): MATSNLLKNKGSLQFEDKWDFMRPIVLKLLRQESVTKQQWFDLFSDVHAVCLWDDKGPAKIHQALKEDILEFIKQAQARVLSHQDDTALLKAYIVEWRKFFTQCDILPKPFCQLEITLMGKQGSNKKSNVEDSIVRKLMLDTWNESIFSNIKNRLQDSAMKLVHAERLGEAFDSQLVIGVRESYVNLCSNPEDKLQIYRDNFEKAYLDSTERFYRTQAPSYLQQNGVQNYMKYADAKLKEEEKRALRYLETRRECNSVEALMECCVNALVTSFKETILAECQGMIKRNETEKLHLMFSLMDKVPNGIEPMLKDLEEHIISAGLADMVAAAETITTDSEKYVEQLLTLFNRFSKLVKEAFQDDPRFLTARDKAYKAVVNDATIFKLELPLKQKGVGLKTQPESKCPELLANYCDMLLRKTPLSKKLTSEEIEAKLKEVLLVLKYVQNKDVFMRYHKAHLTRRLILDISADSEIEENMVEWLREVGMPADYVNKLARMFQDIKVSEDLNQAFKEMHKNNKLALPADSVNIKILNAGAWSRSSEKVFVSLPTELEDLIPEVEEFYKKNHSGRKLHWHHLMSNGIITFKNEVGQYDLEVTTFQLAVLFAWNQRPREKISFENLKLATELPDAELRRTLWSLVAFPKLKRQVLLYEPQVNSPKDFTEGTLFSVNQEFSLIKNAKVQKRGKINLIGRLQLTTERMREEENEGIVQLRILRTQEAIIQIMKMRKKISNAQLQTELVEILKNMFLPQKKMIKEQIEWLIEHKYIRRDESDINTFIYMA
Put plainly: Inhibition of cullin5 neddylation in UBC/DCN1 overactivated human MGC-803 cells at 0.3 to 10 uM incubated for 24 hrs by Western blot analysis. It counts as cell-based. As to conditions: dose 0.3-10 µM. Summed up:
(§1)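 Cells in 6-well plates were exposed to compound for 24 h. MGC-803 were grown in DMEM and KYSE70 in RPMI 1640, both with 10% FBS at 37 °C and 5% CO2. Lysates were made in RIPA with protease inhibitors and quantified by BCA. 30 μg protein was run on 8% SDS-PAGE and blotted to nitrocellulose. Primary antibodies were applied overnight at 4 °C, then HRP secondaries, with ECL and film detection. GAPDH was the loading control. Run three times.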
For orientation: Immunoblotting shows a protein as a band on a membrane.

A further data set deals with Cullin-4B (Homo sapiens) (UniProt Q13620). Nature of the data set: Inhibition of cullin4B neddylation in UBC/DCN1 overactivated human MGC-803 cells at 0.3 to 10 uM incubated for 24 hrs by Western blot analysis. As to conditions: dose 0.3-10 µM. It counts as cell-based. A digest of the protocol: as §1
The next data set has as its target Cullin-4A (Homo sapiens) (UniProt Q13619). Put plainly: Inhibition of cullin4A neddylation in UBC/DCN1 overactivated human MGC-803 cells at 0.3 to 10 uM incubated for 24 hrs by Western blot analysis. It counts as cell-based. As to conditions: dose 0.3-10 µM. A digest of the protocol: as §1
Data set [5] deals with MGC-803. Put plainly: Inhibition of cullin2 neddylation in UBC/DCN1 overactivated human MGC-803 cells at 0.3 to 10 uM incubated for 24 hrs by Western blot analysis. It counts as cell-based. The settings on record: dose 0.3-10 µM. A digest of the protocol:
as §1

For data set [6], the system named is MGC-803. Put plainly: Inhibition of cullin3 neddylation in UBC/DCN1 overactivated human MGC-803 cells at 3 uM incubated for 24 hrs by Western blot analysis. It counts as cell-based. Summed up: as §1
The target of data set [7] is CDK4/Cyclin D3 (Homo sapiens) (UniProt P11802+P30281). Put plainly: Inhibition of full length human CDK4/N-terminal GST fused human cyclinD3 expressed in baculovirus expression system using 5-FAMIPTSPITTTYFFFKKK-COOH as substrate at 10 uM incubated for 60 mins in presence of ATP relative to control. A digest of the protocol:
(§2)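 CDK/cyclin complexes were assayed with 3 μM 5-FAM peptide substrate. ATP was 20 μM for CDK1, 30 μM for CDK2, 280 μM for CDK4, 800 μM for CDK6 and 10 μM for CDK9. Buffer was 50 mM HEPES pH 7.5, 0.0015% Brij-35, 10 mM MgCl2 and 2 mM DTT. Reactions ran 60 min at 28 °C and were stopped with EDTA. Caliper conversion values were converted to % inhibition.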

The target of data set [8] is CDK9/cyclin T1 (Homo sapiens) (UniProt O60563+P50750). Put plainly: Inhibition of C-terminal His6 tagged full length recombinant human CDK9/full length human Cyclin T1 expressed in baculovirus infected Sf21 cells using 5-FAM-ACSYSPTSPSYSPTSPSYSPTSPSKK as substrate at 10 uM incubated for 60 mins in presence of ATP relative to control. Summed up:
as §2

Data set [9] addresses DCN1-like protein 1/NEDD8-conjugating enzyme Ubc12 (Homo sapiens, UniProt Q96GG9). Nature of the data set: Inhibition of GST-tagged DCN1 PONY domain (unknown origin)/human N-terminal acetylated UBC12 (1 to 12 residues) protein-protein interaction incubated for 1 hr by HTRF analysis. It counts as protein assay.
Data set [10] relates to MGC-803. Put plainly: Induction of p27 accumulation in human MGC-803 cells incubated for 24 hrs by Western blot analysis. It counts as functional, cell-based. As to conditions: dose 1-10 µM. Summed up: as §1
The test system of data set [11] is KYSE-70. Nature of the data set: Induction of p21 accumulation in human KYSE-70 cells incubated for 24 hrs by Western blot analysis. It counts as functional, cell-based. As to conditions: dose 0.3-10 µM. Summed up: as §1
Data set [12] concerns KYSE-70. Put plainly: Induction of p27 accumulation in human KYSE-70 cells incubated for 24 hrs by Western blot analysis. It counts as functional, cell-based. As to conditions: dose 0.3-10 µM. Summed up: as §1
The test system of data set [13] is MGC-803. Nature of the data set: Upregulation of NRF2 protein expression in human MGC-803 cells incubated for 24 hrs by Western blot analysis. It counts as functional, cell-based. The settings on record: dose 1-10 µM. Summed up:
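Cells were grown at 37 °C in 5% CO2 with 10% FBS, MGC-803 in DMEM and KYSE70 in RPMI 1640. They were exposed to the indicated compound concentrations for 24 h, then lysed in RIPA with protease inhibitors and quantified by BCA. 30 μg of protein was run on 8% SDS-PAGE and blotted to nitrocellulose. Primary antibody was applied overnight at 4 °C, with HRP secondary and ECL film detection. GAPDH served as the loading control; the experiment was done three times.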

Data set [14] can be described thus: Metabolic stability in human liver microsomes assessed as half life. It counts as ADME, Microsome.
The nature of data set [15]: Metabolic stability in dog liver microsomes assessed as half life. It counts as ADME, Canis lupus familiaris, Microsome.
Data set [16] deals with T2, DCN1-like protein 1/NEDD8-conjugating enzyme Ubc12 (Homo sapiens) (UniProt Q96GG9+P61081). The settings on record: dose 500.0 nM, time 1.0 hrs.
Data set [17] concerns the target T2, DCN1-like protein 1/NEDD8-conjugating enzyme Ubc12 (Homo sapiens). As to conditions: dose 500.0 nM, time 1.0 hrs. The source holds these as a separate data set.

T2 sequence (P61081 whole entry, looked up): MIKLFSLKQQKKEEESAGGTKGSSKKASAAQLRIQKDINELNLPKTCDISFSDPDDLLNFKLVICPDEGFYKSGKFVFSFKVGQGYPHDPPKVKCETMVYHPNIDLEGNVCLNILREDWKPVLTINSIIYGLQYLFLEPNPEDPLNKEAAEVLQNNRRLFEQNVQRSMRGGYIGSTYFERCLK
T2 sequence (Q96GG9 whole entry, looked up): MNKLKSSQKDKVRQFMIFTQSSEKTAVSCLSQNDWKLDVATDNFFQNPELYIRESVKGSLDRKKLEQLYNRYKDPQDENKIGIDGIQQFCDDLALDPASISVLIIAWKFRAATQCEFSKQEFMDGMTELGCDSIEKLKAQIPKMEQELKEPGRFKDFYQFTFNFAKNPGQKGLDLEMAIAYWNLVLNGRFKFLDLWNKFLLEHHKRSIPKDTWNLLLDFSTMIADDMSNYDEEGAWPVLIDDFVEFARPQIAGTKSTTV
Sequence of DCN1-like protein 1/NEDD8-conjugating enzyme Ubc12 (Q96GG9 whole entry, the tested form may be a part): as the sequence (Q96GG9 whole entry, looked up) above
Sequence of DCN1-like protein 1/NEDD8-conjugating enzyme Ubc12 (P61081 whole entry, further chain, the tested form may be a part): as the sequence (P61081 whole entry, looked up) above
Sequence of Cullin-4B (Homo sapiens) (Q13620 whole entry): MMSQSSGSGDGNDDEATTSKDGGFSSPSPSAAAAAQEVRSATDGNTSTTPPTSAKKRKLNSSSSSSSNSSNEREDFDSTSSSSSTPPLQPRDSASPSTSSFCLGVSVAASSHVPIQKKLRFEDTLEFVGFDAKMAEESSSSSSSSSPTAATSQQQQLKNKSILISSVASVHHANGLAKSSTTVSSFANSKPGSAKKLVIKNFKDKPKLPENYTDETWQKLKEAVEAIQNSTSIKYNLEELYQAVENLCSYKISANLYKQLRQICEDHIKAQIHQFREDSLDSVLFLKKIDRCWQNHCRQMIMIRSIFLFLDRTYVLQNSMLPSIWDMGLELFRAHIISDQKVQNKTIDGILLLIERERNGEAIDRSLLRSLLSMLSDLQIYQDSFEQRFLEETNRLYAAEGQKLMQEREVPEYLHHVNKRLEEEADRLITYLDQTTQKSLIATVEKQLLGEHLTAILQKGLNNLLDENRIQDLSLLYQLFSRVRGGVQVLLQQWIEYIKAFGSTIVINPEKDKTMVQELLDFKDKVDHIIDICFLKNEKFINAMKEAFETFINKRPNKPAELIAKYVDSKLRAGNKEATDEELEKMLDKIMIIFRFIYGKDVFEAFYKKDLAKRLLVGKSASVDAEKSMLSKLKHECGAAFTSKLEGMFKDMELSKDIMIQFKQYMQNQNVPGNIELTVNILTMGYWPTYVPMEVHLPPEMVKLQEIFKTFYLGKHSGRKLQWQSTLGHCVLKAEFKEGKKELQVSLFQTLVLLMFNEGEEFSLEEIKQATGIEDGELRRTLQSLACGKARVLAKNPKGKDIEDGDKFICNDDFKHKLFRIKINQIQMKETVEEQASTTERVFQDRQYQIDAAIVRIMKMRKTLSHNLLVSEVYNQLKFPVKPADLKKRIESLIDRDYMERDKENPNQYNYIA
Sequence of Cullin-4A (Homo sapiens) (Q13619 whole entry): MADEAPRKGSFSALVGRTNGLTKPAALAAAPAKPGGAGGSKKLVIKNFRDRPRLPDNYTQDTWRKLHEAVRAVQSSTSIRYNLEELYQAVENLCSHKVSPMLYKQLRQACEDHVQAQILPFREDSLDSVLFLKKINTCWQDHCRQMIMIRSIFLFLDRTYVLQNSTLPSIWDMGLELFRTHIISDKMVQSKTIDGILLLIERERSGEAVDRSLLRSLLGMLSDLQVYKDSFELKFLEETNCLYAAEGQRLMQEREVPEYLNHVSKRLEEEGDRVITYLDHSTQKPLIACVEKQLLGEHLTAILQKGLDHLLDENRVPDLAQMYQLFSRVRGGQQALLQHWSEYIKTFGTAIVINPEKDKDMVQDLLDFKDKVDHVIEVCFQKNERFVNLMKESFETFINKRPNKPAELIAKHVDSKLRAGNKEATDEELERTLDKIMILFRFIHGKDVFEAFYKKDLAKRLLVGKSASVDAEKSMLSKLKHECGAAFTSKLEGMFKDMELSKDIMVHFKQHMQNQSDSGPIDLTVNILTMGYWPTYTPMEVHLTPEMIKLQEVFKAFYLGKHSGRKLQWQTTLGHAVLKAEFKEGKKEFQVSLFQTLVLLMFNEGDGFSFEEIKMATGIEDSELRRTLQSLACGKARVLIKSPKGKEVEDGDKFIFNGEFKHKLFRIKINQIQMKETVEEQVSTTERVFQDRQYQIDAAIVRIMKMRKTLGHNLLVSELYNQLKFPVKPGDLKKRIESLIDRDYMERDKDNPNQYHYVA

The term inhibition denotes the drop in the measured response relative to a control, in per cent. The term IC50 denotes the point on the concentration scale where inhibition reaches its midpoint. A higher IC50 goes with lower potency. In general, half-life refers to how long it takes for the measured level to halve. Take `Cc1cc(Sc2nnnn2CCN(C)C)n2nc(SCc3ccc(Cl)cc3)nc2n1.Cl`: the CLint scaled was 497 mL/min/kg in data set [1] and over 348 mL/min/kg in [2]. In addition, the Activity in the data set on MGC-803 [3] is 2.6%; in the data set on MGC-803 [4] it was 2.8%; with MGC-803 [10], “Dose-Dependent Effect”; in the data set on KYSE-70 [11], “Dose-Dependent Effect”; in the data set with KYSE-70 [12] it was “Dose-Dependent Effect”; with MGC-803 [13], “Dose-Dependent Effect”. For the same molecule, the inhibition entry at Cullin-5 (Homo sapiens), on Cullin-4B (Homo sapiens), at Cullin-4A (Homo sapiens) and in the data set on MGC-803 [5] was “inactive” each time. Besides, the inhibition entry (in the data set on MGC-803 [6]; in data set [16]; in data set [17]) was “Active” each time. Moreover, the figures for the inhibition in [7] and in [8] were 4.8% and -8.4%, respectively. The molecule further came in with a 50% inhibitory concentration (IC50) in data set [9] of 11 nM. Also, the half-life in [14] and in data set [15] was under 5 min each time.
